Results: ChEMBL document CHEMBL1649387, “Synthesis and evaluation of quinonoid compounds against tumor cell lines” (Eur J Med Chem, 2011)

Tests used:
[1] = test system: SF-295; experiment: Cytotoxicity against human SF295 cells after 72 hrs by MTT assay; type: functional, cell-based; conditions: SF-295, 72 h
[2] = test system: HL-60; experiment: Cytotoxicity against human HL60 cells after 72 hrs by MTT assay; type: functional, cell-based; conditions: HL-60, 72 h
[3] = test system: PBMC; experiment: Cytotoxicity against human PBMC cells after 72 hrs by Alamar Blue assay; type: cell-based
[4] = test system: MDA-MB-435; experiment: Cytotoxicity against human MDA-MB-435 cells after 72 hrs by MTT assay; type: functional, cell-based; conditions: MDA-MB-435, 72 h
[5] = test system: HCT-8; experiment: Cytotoxicity against human HCT8 cells after 72 hrs by MTT assay; type: functional, cell-based; conditions: HCT-8, 72 h
[6] = test system: SF-295; experiment: Induction of apoptosis in human SF295 cells assessed as apoptotic nuclei at 5 uM after 24 hrs by acridine orange/ethidium bromide staining based fluorescence microscopy; type: functional
Outline: (§1)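 Cells exposed 24 h, with or without 24 h pretreatment with 1-bromoheptane. Cell suspension mixed with acridine orange/ethidium bromide (each 100 in PBS) and spread on slide. 300 cells counted per point by fluorescence microscopy to give % apoptotic cells. Mean ± S.E.M. of three experiments.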

[7] = test system: MDA-MB-435; experiment: Induction of apoptosis in human MDA-MB-435 cells assessed as apoptotic nuclei at 5 uM after 24 hrs by acridine orange/ethidium bromide staining based fluorescence microscopy; type: functional; outline: as §1
[8] = test system: HL-60; experiment: Induction of apoptosis in human HL60 cells assessed as apoptotic nuclei at 5 uM after 24 hrs by acridine orange/ethidium bromide staining based fluorescence microscopy; type: functional; outline: as §1
[9] = test system: HCT-8; experiment: Induction of apoptosis in human HCT8 cells assessed as apoptotic nuclei at 5 uM after 24 hrs by acridine orange/ethidium bromide staining based fluorescence microscopy; type: functional; outline: as §1
[10] = test system: HCT-8; experiment: Induction of apoptosis in human HCT8 cells assessed as apoptotic nuclei at 5 uM after 24 hrs by acridine orange/ethidium bromide staining based fluorescence microscopy in presence of 1-bromoheptane; type: functional; outline: as §1
[11] = test system: MDA-MB-435; experiment: Induction of apoptosis in human MDA-MB-435 cells assessed as apoptotic nuclei at 5 uM after 24 hrs by acridine orange/ethidium bromide staining based fluorescence microscopy in presence of 1-bromoheptane; type: functional; outline: as §1
[12] = test system: HL-60; experiment: Induction of apoptosis in human HL60 cells assessed as apoptotic nuclei at 5 uM after 24 hrs by acridine orange/ethidium bromide staining based fluorescence microscopy in presence of 1-bromoheptane; type: functional; outline: as §1
[13] = test system: SF-295; experiment: Induction of apoptosis in human SF295 cells assessed as apoptotic nuclei at 5 uM after 24 hrs by acridine orange/ethidium bromide staining based fluorescence microscopy in presence of 1-bromoheptane; type: functional; outline: as §1

Compound	IC50 [1]	IC50 [2]	IC50 [3]	IC50 [4]	IC50 [5]	Activity [6]	Activity [7]	Activity [8]	Activity [9]	Activity [10]	Activity [11]	Activity [12]	Activity [13]
O=C1c2ccccc2C(=O)c2c1ccc1nc(-c3cccc(F)c3)[nH]c21	> 14.6 µM	> 14.6 µM	> 14.6 µM	> 14.6 µM	> 14.6 µM	–	–	–	–	–	–	–	–
CC(C)CCC1=C(O)C(=O)c2ccccc2C1=O	> 20.5 µM	> 20.5 µM	> 20.5 µM	> 20.5 µM	> 20.5 µM	–	–	–	–	–	–	–	–
CC1(C)OC2=C(C(=O)C(=O)c3ccccc32)[C@H](n2cc(-c3ccc(Br)cc3)nn2)[C@H]1Br	2.33 µM	1.67 µM	4.01 µM	1.99 µM	2.24 µM	–	–	–	–	–	–	–	–
CCCC1=C(OC2(CCC)C(=O)C(=O)c3ccccc3C2=O)C(=O)c2ccccc2C1=O (stereo not given)	> 11.6 µM	> 11.6 µM	> 11.6 µM	> 11.6 µM	> 11.6 µM	–	–	–	–	–	–	–	–
CC(C)CCC1=C(O)C(=O)C2=C(CCCC2)C1=O	> 20.1 µM	> 20.1 µM	> 20.1 µM	> 20.1 µM	> 20.1 µM	–	–	–	–	–	–	–	–
Cc1cccc(-c2nc3ccc4c(c3[nH]2)C(=O)c2ccccc2C4=O)c1	> 14.8 µM	> 14.8 µM	> 14.8 µM	> 14.8 µM	> 14.8 µM	10.05%	9.81%	7.33%	12.01%	7.28%	6.17%	6.18%	7.38%
C=CCC1=C(OC2(CC=C)C(=O)C(=O)c3ccccc3C2=O)C(=O)c2ccccc2C1=O (stereo not given)	> 11.7 µM	> 11.7 µM	> 11.7 µM	> 11.7 µM	> 11.7 µM	8.3%	7.94%	3.91%	12.52%	9.37%	11.36%	8.55%	11.47%
O=C1c2ccccc2C(=O)c2c1ccc1nc(-c3ccccc3)[nH]c21	> 15.4 µM	> 15.4 µM	> 15.4 µM	> 15.4 µM	> 15.4 µM	7.32%	9.02%	12.59%	10.35%	8.11%	11.44%	8.37%	9.17%
CC(C)CC1=C(OC2(CC(C)C)C(=O)C(=O)C3=C(CCCC3)C2=O)C(=O)C2=C(CCCC2)C1=O (stereo not given)	> 10.7 µM	> 10.7 µM	> 10.7 µM	> 10.7 µM	> 10.7 µM	–	–	–	–	–	–	–	–
O=C1c2ccccc2C(=O)c2c1ccc1nc(-c3ccc(F)cc3)[nH]c21	> 14.6 µM	> 14.6 µM	> 14.6 µM	> 14.6 µM	> 14.6 µM	–	–	–	–	–	–	–	–
CC(C)CC1=C(O)C(=O)c2ccccc2C1=O	> 21.7 µM	> 21.7 µM	> 21.7 µM	> 21.7 µM	> 21.7 µM	–	–	–	–	–	–	–	–
O=C1c2ccccc2C(=O)c2c1ccc1nc(-c3ccccc3O)[nH]c21	3.87 µM	> 14.7 µM	> 14.7 µM	> 14.7 µM	3.64 µM	11.73%	7.39%	8.21%	6.48%	4.19%	10.04%	12.59%	9.91%
Cc1ccccc1-c1nc2ccc3c(c2[nH]1)C(=O)c1ccccc1C3=O	> 14.8 µM	> 14.8 µM	> 14.8 µM	> 14.8 µM	> 14.8 µM	11.85%	6.33%	11.47%	5.33%	9.17%	10.38%	10.75%	13.95%
CC1=C(OC2(C)C(=O)c3ccccc3C2=O)C(=O)c2ccccc2C1=O	> 14.4 µM	> 14.4 µM	> 14.4 µM	> 14.4 µM	> 14.4 µM	–	–	–	–	–	–	–	–
CC1(C)OC2C(=O)c3ccccc3C(=O)C2[C@@H](N=[N+]=[N-])[C@@H]1Br (stereo not given in full)	13.8 µM	5.68 µM	11.3 µM	3.97 µM	12.4 µM	–	–	–	–	–	–	–	–
